# The list is not random: actives were taken first. Their share in the collection is about 4.1%.
# MrgX1 antag – blocks BAM8-22 activation of human MrgX1 receptor | B-score at 10 µM | MRGX1-HEK293 calcium flux, Fluo-4, BAM8-22 antagonism; active compounds read low | 310,000 tested, 1.3% active;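 active = calcium-response B-score plate-corrected more than 3 library SD below zero, starting fluorescence within 5 deviations, no agonist response on first addition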;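 note: peak minus trough fluorescence over baseline after final BAM8-22 challenge near maximal dose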
# Target sequence (Q96LB2 whole entry, looked up): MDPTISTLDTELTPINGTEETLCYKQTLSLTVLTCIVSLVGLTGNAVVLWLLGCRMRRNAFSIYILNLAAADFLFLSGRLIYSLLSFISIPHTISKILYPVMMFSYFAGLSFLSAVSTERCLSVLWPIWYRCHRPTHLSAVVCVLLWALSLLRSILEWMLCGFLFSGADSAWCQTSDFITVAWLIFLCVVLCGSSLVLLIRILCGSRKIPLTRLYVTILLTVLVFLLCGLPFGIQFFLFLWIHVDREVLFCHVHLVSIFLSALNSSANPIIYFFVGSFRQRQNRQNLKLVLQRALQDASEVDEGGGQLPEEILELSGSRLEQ
# RGS4 block – human RGS4 inhibition | B-score at 10 µM | P49798 | 310,000 tested, 0.45% active | HEK293 M3R/RGS4 inducible, Fluo-4 calcium flux; active compounds read high; triggered by carbachol at its EC20;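 active = B-score, a plate-corrected calcium signal, over three deviations above library mean, with baseline fluorescence within five deviations of library mean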;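 note: RGS4 expression induced by doxycycline in cells with stable M3 receptor; B-score is computed from the integrated fluorescence ratio over baseline after carbachol; higher B-score means a larger calcium signal and so more RGS4 inhibition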
# Target sequence (P49798 whole entry, looked up): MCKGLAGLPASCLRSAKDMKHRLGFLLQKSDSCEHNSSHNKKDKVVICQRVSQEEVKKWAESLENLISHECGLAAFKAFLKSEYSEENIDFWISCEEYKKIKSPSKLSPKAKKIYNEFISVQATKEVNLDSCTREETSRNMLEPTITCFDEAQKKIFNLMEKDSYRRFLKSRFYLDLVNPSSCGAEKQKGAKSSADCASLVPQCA
# Kir21 block – blocks the mouse Kir2.1 inward-rectifier potassium channel; 310,000 tested, 0.85% active; B-score at 10 µM; AID 1672; HEK293-Kir2.1, FluxOR thallium flux fluorescence; active compounds read low;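 active = fluorescence ratio B-score at or below minus 3 SD of library scores, with starting-brightness B-score within 2 SD, cut at about -4.2 in these data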;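 note: channel flux triggered by added potassium and thallium sulfate stimulus; B-score of peak minus minimum fluorescence over baseline after thallium stimulus; more negative B-score means stronger Kir2.1 block with less thallium influx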
# RGS4 pot – RGS4 potentiation or activation; HEK293 M3R/inducible RGS4, carbachol calcium flux Fluo4; active compounds read low; 310,000 tested, 0.92% active; AID 463111; B-score at 10 µM;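 active = B-score of the integrated calcium signal more than 4 SD below the library mean, with starting fluorescence not abnormally high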;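 note: negative B-score means reduced calcium response which marks RGS4 activation or potentiation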
#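 test system = HEK293 cells with stable M3R and inducible RGS4 | schedule = recording 10 s baseline at 1 Hz, 100 s post-agonist | technique = Fluo4-AM (2 µM) calcium-flux fluorescence, kinetic read | measure = Agonist-evoked peak-minus-minimum fluorescence over baseline, integrated ratio, B score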
# MrgX1 PAM – human MrgX1 positive allosteric modulation, primary screen; 310,000 tested, 0.63% active; AID 588675; MrgX1-HEK293, Fluo-4 calcium flux, FDSS; active compounds read high; B-score at 10 µM; Q96LB2;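 active = plate-corrected calcium response at least 3 library SD above typical, normal starting fluorescence, not activating the receptor alone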;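 note: compound read alongside a low EC10 to EC30 dose of BAM8-22 agonist; peak minus trough fluorescence over baseline measured at the second addition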
# MrgX1 ag – human MrgX1 receptor agonism, primary screen. B-score at 10 µM. Q96LB2. AID 588627. MrgX1-HEK293 cells, Fluo-4 calcium fluorescence, agonist mode; active compounds read high. 310,000 tested, 0.44% active;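 active = calcium response B-score plate-corrected fluorescence ratio at least 3 library SD, with starting fluorescence B-score inside 5 SD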
#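 System: HEK293 cells stably expressing human MrgX1 receptor; Dosing: test compound in the initial addition of three; Schedule: overnight plating, then 30 min 37 °C plus 30 min room-temperature dye loading; Detection: kinetic calcium dye fluorescence, Fluo-4 NW; Controls: per-plate positive and negative controls for Z′ factor.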
# RGS4 inh valid – RGS4 inhibitor validation; shares compounds with RGS4 block; HEK293 M3R/RGS4, carbachol calcium Fluo-4 fluorescence; carbachol added at its EC20; 0 = buffer wells, 100 = carbachol control; calcium response, % at 10 µM; 1,700 tested, 65% active;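 active = duplicate-averaged calcium response above the buffer-only control mean plus 5 SD of those controls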;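 note: integrated fluorescence ratio F max minus min over baseline F0; higher response in RGS4-induced cells means RGS4 inhibition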
# RGS4 uninduced – counter-screen for RGS4 inhibitors: effect in non-induced cells. activity (percent), % at 10 µM. shares compounds with RGS4 block. HEK293 M3R non-induced, carbachol calcium Fluo-4; submaximal (EC20) carbachol stimulus; buffer wells 0%, carbachol control wells 100%. 1,900 tested, 20% active; call rule not given here;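 note: RGS4 induction absent so cells express M3R without RGS4; higher means more calcium signal and flags a non-specific hit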
# M3R basal Ca ctr – second counter-screen for RGS4 inhibitors: non-induced cells without carbachol; 1,900 tested, 22% active; calcium response (agonist-mode artifact), % at 10 µM; shares compounds with RGS4 block; AID 493001; HEK293 M3R/RGS4 non-induced, Fluo-4 calcium, no carbachol; normalised: buffer wells 0%, carbachol wells 100%;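 active = duplicate-averaged calcium rise in uninduced cells above buffer wells' mean plus 5 SD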
# Numbers without * were called inactive; i = inactive; . = not tested or not shown.
SMILES,MrgX1 antag,RGS4 block,Kir21 block,RGS4 pot,MrgX1 PAM,MrgX1 ag,RGS4 inh valid,RGS4 uninduced,M3R basal Ca ctr
CC1=NN(c2ccc(Cl)cc2)C(=O)/C1=C\c1cccn1-c1ccc(S(N)(=O)=O)cc1,i,4.9*,1.2,i,i,i,43%*,42%*,i
COc1ccccc1NC(=O)Cn1nc(-c2ccncc2)nc1SCC(=O)NC1CCCC1,i,i,-1.4,i,i,i,.,.,.
O=Nc1c(O)n(Cc2ccc(Cl)c(Cl)c2)c2ccccc12,i,15*,-2.4,i,i,i,16%*,39%*,i
Cc1cc(C)n(CC(=O)NN)n1,i,i,0.28,i,i,i,.,.,.
CSc1ccc(S(=O)(=O)Nc2ccc(S(=O)(=O)Nc3ccc(C)cc3)cc2)cc1,i,5*,1.7,i,i,i,28%*,i,i
C/C(=N\N=C(/N)SC1CC(=O)N(c2ccc(Br)cc2)C1=O)c1cccs1 (stereo unspecified),i,11*,-1.9,i,i,i,37%*,31%*,i
Oc1ccc(C23CC4CC(CC(C4)C2)C3)cc1O,i,22*,0.55,i,i,i,16%*,52%*,15%*
O=C1[C@H]2[C@@H](C(=O)N1c1cc(Cl)cc(Cl)c1)[C@]1(C(=O)Nc3ccccc31)N1CCC[C@@H]21,i,5.2*,-1.4,i,i,i,i,i,i
O=[N+]([O-])/C=C/c1cn(Cc2ccc(F)cc2)c2ccccc12,i,6*,-0.69,i,7.4*,i,42%*,i,68%*
O=C(N/N=C/C1=Cc2ccccc2OC1)c1ccncc1,i,i,0.1,i,i,i,.,.,.
COc1cc2c(cc1[N+](=O)[O-])n(C(C)C)c(=O)n2C(C)C,i,4.8*,-0.6,i,i,i,i,39%*,i
COC(=O)CSc1[nH]c2ccc(F)cc2c1[N+](=O)[O-],i,19*,0.07,i,i,i,34%*,i,i
O=C(COc1ccc([N+](=O)[O-])cc1)N(Cc1ccccc1)Cc1ccccc1,i,i,0.31,i,i,i,.,.,.
S=C(NCCc1cccc(Cl)c1)NCc1ccccc1,i,i,-3.8,i,i,i,.,.,.
Cc1c(OCC(=O)N[C@@H](Cc2ccccc2)C(=O)O)ccc2c3c(c(=O)oc12)CCC3,i,i,-0.95,i,i,i,i,i,i
Cc1oc(-c2ccccc2)nc1C(=O)N1CCN(c2ccc(F)cc2)CC1,i,i,-1.6,i,i,i,.,.,.
NC(=O)c1nsc(C(=O)N(CC(=O)NCc2ccc3c(c2)OCO3)C2CCCC2)c1N,i,i,1.4,i,i,i,.,.,.
N#Cc1ccc(-c2cccnc2)nc1SCC(N)=O,i,i,0.01,i,i,i,.,.,.
CCCNC(=O)NC(=O)COC(=O)c1ccc(S(=O)(=O)N(C)c2ccccc2OC)cc1,i,i,-0.42,i,i,i,.,.,.
COc1ccccc1CNC(=O)COC(=O)c1c(C)nn(-c2ccccc2)c1Cl,i,18*,0.39,i,i,i,i,i,i
Cc1c(OCC(=O)N[C@@H](CSCc2ccccc2)C(=O)O)ccc2c3c(c(=O)oc12)CCC3,.,4.9*,-0.04,i,.,.,i,i,i
Cc1ccc(-c2cc(-c3ccccc3[N+](=O)[O-])[nH]n2)c(O)c1,i,i,0.9,i,i,i,.,i,i
COc1ccc(-c2nnn(CC(=O)N(CCCO)C(C(=O)NC3CCCC3)c3ccc(F)cc3)n2)cc1 (stereo unspecified),i,i,2.4,i,i,i,.,.,.
Cc1ccc(C(=O)/C=C/C(=O)O)cc1,i,16*,-0.77,i,i,i,64%*,44%*,14%*
COc1ccc(C(O)(c2ccccc2OC)C(CN2CCOCC2)c2ccccc2)cc1 (stereo unspecified),i,i,-1.6,i,i,i,.,.,.
SMILES,MrgX1 antag,RGS4 block,Kir21 block,RGS4 pot,MrgX1 PAM,MrgX1 ag,RGS4 inh valid,RGS4 uninduced,M3R basal Ca ctr
CCCCCCCCOC(=O)C[N+](C)(C)C/C=C(/C)Cl,i,i,-1.6,i,i,i,.,.,.
C=CCNc1ncnc2c1ncn2C1OC(CO)C(O)C1O (stereo unspecified),i,4.8*,1.2,i,i,i,18%*,67%*,i
CCSc1nnc2c(n1)[nH]c1c(C)cccc12,i,i,1.8,i,i,i,.,.,.
CC1(C)CC(=O)C2=C(C1)N(c1ccccc1)C(N)=C(C#N)C2c1cccnc1 (stereo unspecified),i,i,-0.53,i,i,i,.,.,.
CCn1c2ccccc2c2cc(NC(=O)c3cc(OC)cc(OC)c3)ccc21,i,i,2.2,i,i,i,.,.,.
Cc1ccccc1NC(=O)c1cc2ccccc2o1,i,i,-1.9,i,i,i,.,.,.
COc1ccc(S(=O)(=O)n2c(C)nc3ccccc32)cc1C,i,i,-3.2,i,i,i,.,.,.
COCCCNC(=S)N(CCO)Cc1cc2cc3c(cc2[nH]c1=O)OCO3,i,i,1.5,i,i,i,i,i,i
CCOC(=O)C1CCCN(Cc2cc(=O)oc3cc(C)ccc23)C1 (stereo unspecified),i,i,-1.2,i,i,i,i,i,10%*
Cc1ccc(-c2cc(C(F)F)nc(NCc3cccnc3)n2)cc1,i,7.7*,-0.24,i,i,i,i,i,i
CCc1c(O)nc(SCC(=O)Nc2nc3ccccc3s2)n(C2CCCCC2)c1=O,i,5.8*,-1.4,i,i,i,37%*,i,i
OC[C@H]1O[C@@H](n2cnc3c(NC4CCCC4)ncnc32)[C@H](O)[C@@H]1O,i,i,1.2,i,i,i,.,.,.
CN1CCN(C2=C(NS(=O)(=O)c3cccs3)C(=O)c3ccccc3C2=O)CC1,i,i,0.63,i,i,i,.,.,.
